Test results published in the EternaBench riboswitch data.

System: MS2 coat protein
Test: apparent Kd, MS2 coat protein; higher = weaker binding; RNA-MaP array
In short: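 Fluorescently labeled MS2 coat protein, from 1.5 nM to 3 μM, was incubated at room temperature with designed RNAs transcribed on an Illumina sequencing chip from sequenced DNA templates. Times ran from 0.8–1.5 h at the lowest concentrations to 10–20 min at the highest, in Tris-HCl pH 7.5 buffer with KCl, MgCl2, BSA, DTT, tRNA and Tween20, with or without input ligand. Each apparent Kd is the median of per-cluster binding-curve fits, and designs with fewer than 10 measured clusters were excluded.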

[1] = designed as: OFF switch for flavin mononucleotide, no ligand
[2] = ligand present: flavin mononucleotide, designed as: OFF switch for flavin mononucleotide
[3] = designed as: ON switch for flavin mononucleotide, no ligand
[4] = ligand present: flavin mononucleotide, designed as: ON switch for flavin mononucleotide

| Sequence | apparent Kd [1] [nM] | apparent Kd [2] [nM] | apparent Kd [3] [nM] | apparent Kd [4] [nM] | also measured |
| --- | --- | --- | --- | --- | --- |
| GUACACAUGAGGAUCACCCAUGUACUGGUACGAGGACCGGUACGGCCGCCACUCGCCGAGAUUCAUAACACAUCAGAAAGCUCAC |  |  |  |  | apparent Kd (designed as: ON switch for tryptophan, no ligand): 17.6 nM; apparent Kd (ligand present: tryptophan, designed as: ON switch for tryptophan): 15.6 nM |
| GCAAGAGAGCAGAAGGUUGAGGGCGUUCCCGUUUACAUGAGGAUCACCCAUGUUGCUAACAUGUCAAAGGAUAUGCCUAACGCU | 70.8 | 63.8 |  |  |  |
| CAUGCGGCUAGUGAGCGUGGUGAGUAAAGGCGAGGACCGGUACGGCCGCCACUCGAGGCAAGACAUGAGGAUCACCCAUGUUGUA |  |  |  |  | apparent Kd (designed as: OFF switch for tryptophan, no ligand): 15.1 nM; apparent Kd (ligand present: tryptophan, designed as: OFF switch for tryptophan): 12.9 nM |
| AUAGCAAAAGUGAGGAUAUUCGACAUAGAACGCAUGAAGAAGGCACAUGAGGAUCACCCAUGUUCUCGUUAGUA | 10.6 | 14.1 |  |  |  |
| CUAGGUCAAGGAUAUACAUGAGGAUCACCCAUGUAAGAACCUAGUAGGGUCGUCCGAGGUAGAAGGUGAGCAUU | 24.9 | 19.6 |  |  |  |
| GAAAUCAGAGAGAAGGGUUUACAUCCGACAUGAGGAUCACCCAUGUAGUAAAACUACGACAACUAACAGGAUAUCACUGGCACC |  |  | 208 | 176 |  |
| GAGAGAAAGCCAGGAUAUUAGAACUAGGCACAUGAGGAUCACCCAUGUGGUGAUGAUCAUAAGACUAAGAAGGGGCACCGGAUU |  |  | 521 | 450 |  |
| UUCGACAGCGUGAGGAUAUCUACAUCGGGUAGGUGAGAGAAGGCACAUGAGGAUCACCCAUGUUCUGAAGAGCA | 16 | 19.9 |  |  |  |
| GAGAGGGCUUGAGGAUAUCUUCACUCCGACAUGAGGAUCACCCAUGUAUUCCGUUGAUCGUUGGGAGAGAAGGCAACUUUGUAA | 58 | 54 |  |  |  |
| UAGCCUCUUAGAGGAUAUUCAUAAGCACGCAAUGAAGAAGGCUAGGACAAGUGGGACAUGAGGAUCACCCAUGUGGGAAUAUGU | 43.3 | 36.8 |  |  |  |
| UCGGGUAAGCAGAAGGCACUAGAUUCUCUUUCAGCGAUAUAACAUGAGGAUCACCCAUGUAGAGGUGAGGAUAUGCAGAAACGC |  |  | 169 | 83.9 |  |
| CAACGACAUGAGGAUCACCCAUGUGAGGAUAUCUACUUGAUCAGGUAACUGCUUCCGAAGAGAAGGCACGGUGA | 20.4 | 19.5 |  |  |  |
| AAACAAAUGCAAGGAUAUCAUAAUACAAACAGGAGAGAAGGUGCAGAGCACAUGAGGAUCACCCAUGUCCUAGGAUAUUCCUAA |  |  | 121 | 80.4 |  |
| UUUCUCAAUGUCAGGAUAUAGAUUUGACAUCCUCACUAGAAGGGACAUGAGGAUCACCCAUGUGUCAAUGCGGC |  | 17.6 |  |  |  |
| UAGGGUCUGUCGCGACAUGAGGAUCACCCAUGUGCUUAGUCAAGAAGGGCGGACAUGCAAAACCCGCAGGAUAUUGUAUGCACU | 254 | 59.5 |  |  |  |
| GACAGAAAGUCAGGAUAUGAACGGUCAUGACAUGAGGAUCACCCAUGUUUCUUGUGCACCCUGCGUCAGAAGGGACUAGUGAGG |  |  | 19.3 | 12.8 |  |
| GGCUCCGUAGGAUAUCGUAUUAGCGACAUGAGGAUCACCCAUGUUCAUUUGUCCUCAAUACGAGAAGGACGAACUC | 16.1 | 18.3 |  |  |  |
| AAGGGUCAACAGAAGGUUGUCGAACAUUGCGCCAAAGGAUAUGUCUACCGUUUAAGCGUUCGUCACAUGAGGAUCACCCAUGUU |  |  | 26.8 | 18.3 |  |

| Sequence | apparent Kd [1] [nM] | apparent Kd [2] [nM] | apparent Kd [3] [nM] | apparent Kd [4] [nM] | also measured |
| --- | --- | --- | --- | --- | --- |
| AAACAUACGUGAGGAUAUCCCGUUUGAGAGGCUAGUAUCAUCGAAACAUGAGGAUCACCCAUGUCGGAGAAGGCACUACAGGAG |  |  | 6.63 | 6.6 |  |
| GACGUGUCGCAGAAGGUGGCGAGGAUAGACAUGAGGAUCACCCAUGUGGGACGCGUUAGGUCUGCCAAGGAUAUGCGCAACUCU | 54.3 | 28.7 |  |  |  |
| UAGAUAUGAGGAUAUACAUGAGGAUCACCCAUGUGGUUAUCAAACGACAUGACAUUUAGUAGAAGGCAAACAUC | 23.5 | 21 |  |  |  |
| UCAGUGUCAGGAUAUUCUAACGAGGGUAGUGCGCCCUUUGUGAAGAAGGGACAUGAGGAUCACCCAUGUACUUG | 51.2 | 125 |  |  |  |
| GACAUCCUCACAAUACAUGAGGAUCACCCAUGUGAAGUGGCCUAGGAUAUUCAAGAGUGGGUCACGAAGAAGGAGGCUGCAGGA | 33.3 | 28.3 |  |  |  |
| AUGGUCUCUUAAGGAUAUAGCUAUACAGAGCGCACGUAGGUUAAAUACAUGAGGAUCACCCAUGUCUAGAAGGUAAGUACCGGA |  |  | 11.6 | 11.1 |  |
| GAAUGAAUACAAGGAUAUCCCACAUGAGGAUCACCCAUGUAAAUACAAAUGUAAUACGUUGCUAAGGAGAAGGUGUAGAACAAA |  |  | 113 | 28.9 |  |
| UGGAAGUAAGGAUAUCCGCGCGCGGGUUUUGCGCACGCACUGGAGAAGGUACAUGAGGAUCACCCAUGUUCGUC | 9.85 | 9.59 |  |  |  |
| UCAUCACAUGAGGAUCACCCAUGUCGUAGGUGAUCAGGAUAUGCCUAUGCCUCCAUGGCGGCAGAAGGGAUGCGGG |  |  | 795 | 603 |  |
| UCACGGUCAGGAUAUCCUACCUUAGGGCAACCAUGGUAAACGGAGAAGGGACAUGAGGAUCACCCAUGUACAGC | 12.9 | 26.8 |  |  |  |
| UAUCUACUAUGAGGAUAUCGACAAUGGAUGAACAUGAGGAUCACCCAUGUAACUCAUGGUCCCUUCGAGAAGGCAUGCUAUAAC | 55 | 59.5 |  |  |  |
| GACCGGACAUCCUAGGAUAUUUAUACUGAUACAUGAGGAUCACCCAUGUUUGGAAACAUCGUACGAAAGAAGGAGGAGACCUCUGA |  |  | 11.7 | 10.8 |  |
| CAUUUCUUCACAGGAUAUGCCGUACAUGAGGAUCACCCAUGUGGGUGGGCGUAGCACUGUAGUGCGCAGAAGGGUGGAUCCGAC | 113 | 79.2 |  |  |  |
| GUUAGCACUUAAGGAUAUUGGAAGCGCGUCGUCCAAGAAGGUAAGUUCUUCGUCGACAUGAGGAUCACCCAUGUCAUGCAUGGC | 16.5 | 11.8 |  |  |  |
| ACGGUAGUACAUGAGGAUCACCCAUGUGGUUUUCUAAGAGGAUAGGAUAUACGUCCAAGCGGCAGGUAGAAGGAUCGAGUUUGC | 41.7 | 34 |  |  |  |
| CGCCGUACGUCAGGAUAUCACAAUUGGAUCCAUCACAUGAGGAUCACCCAUGUUUACAAGUAGAAUGAGAAGGGACAAGGAUAA |  |  | 49.3 | 43.8 |  |
| UUUAGACCUCAACAUGAGGAUCACCCAUGUAAAUCUCUAUCGAGAAGGAAGGAAGGAACCUUGUCUUAGGAUAUCGACAAUUUC |  |  | 101 | 71.7 |  |
| CCAGUGGGUGGAGGAUAUGAUGACAAACUGUGUUCAGAAGGCCACCUCAAGACACGAACAUGAGGAUCACCCAUGUCCCAACCU |  |  | 227 | 15.8 |  |
